TRPC4 PAM: allosteric potentiators of mouse TRPC4 channel | Q9QUQ5 | actives 0.42% (n = 310,000) | B-score at 10 µM | HEK293 TRPC4beta/mu-opioid, DAMGO EC20, Fluo-4 Ca2+ flux; stronger effect = higher value;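 active means B-score of calcium response area above 5 SD of library B-scores, with initial fluorescence ratio within 5 SD of library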;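 further: B-score of integrated fluorescence ratio over time as area under calcium response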
TRPC4 block: blocks the mouse TRPC4 cation channel. actives 0.39% (n = 300,000). Q9QUQ5. B-score at 10 µM. HEK293 TRPC4beta/mu-opioid, DAMGO-evoked Fluo4 calcium flux; stronger effect = lower value. AID 2247;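 active means B-score over 3 SD under the library average, no early fluorescence shift, positive overall ratio signal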
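Assay system: HEK293 cells with stable TRPC4beta plus mu-opioid receptor expression; Probe or stimulus: DAMGO in two steps, submaximal then maximal; Dosing: single-point compound dosing; Measured by: Fluo4 calcium-dye fluorescence, kinetic read; Read-out basis: B score from integrated Fluo4 fluorescence ratio.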
TRPC6 inhibitor: inhibitors of mouse TRPC6 channel; Q61143; HEK293-TRPC6, membrane potential dye, ACh-evoked depolarization; stronger effect = lower value; B-score at 10 µM; actives 1.1% (n = 310,000);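 active means B-score under library mean minus 3 SD, initial fluorescence not abnormally high, positive integrated signal ratio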;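 further: B-score derived from integrated fluorescence ratio over the kinetic read; more negative B-score means stronger inhibition of depolarization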
Target sequence (Q61143 whole entry, looked up): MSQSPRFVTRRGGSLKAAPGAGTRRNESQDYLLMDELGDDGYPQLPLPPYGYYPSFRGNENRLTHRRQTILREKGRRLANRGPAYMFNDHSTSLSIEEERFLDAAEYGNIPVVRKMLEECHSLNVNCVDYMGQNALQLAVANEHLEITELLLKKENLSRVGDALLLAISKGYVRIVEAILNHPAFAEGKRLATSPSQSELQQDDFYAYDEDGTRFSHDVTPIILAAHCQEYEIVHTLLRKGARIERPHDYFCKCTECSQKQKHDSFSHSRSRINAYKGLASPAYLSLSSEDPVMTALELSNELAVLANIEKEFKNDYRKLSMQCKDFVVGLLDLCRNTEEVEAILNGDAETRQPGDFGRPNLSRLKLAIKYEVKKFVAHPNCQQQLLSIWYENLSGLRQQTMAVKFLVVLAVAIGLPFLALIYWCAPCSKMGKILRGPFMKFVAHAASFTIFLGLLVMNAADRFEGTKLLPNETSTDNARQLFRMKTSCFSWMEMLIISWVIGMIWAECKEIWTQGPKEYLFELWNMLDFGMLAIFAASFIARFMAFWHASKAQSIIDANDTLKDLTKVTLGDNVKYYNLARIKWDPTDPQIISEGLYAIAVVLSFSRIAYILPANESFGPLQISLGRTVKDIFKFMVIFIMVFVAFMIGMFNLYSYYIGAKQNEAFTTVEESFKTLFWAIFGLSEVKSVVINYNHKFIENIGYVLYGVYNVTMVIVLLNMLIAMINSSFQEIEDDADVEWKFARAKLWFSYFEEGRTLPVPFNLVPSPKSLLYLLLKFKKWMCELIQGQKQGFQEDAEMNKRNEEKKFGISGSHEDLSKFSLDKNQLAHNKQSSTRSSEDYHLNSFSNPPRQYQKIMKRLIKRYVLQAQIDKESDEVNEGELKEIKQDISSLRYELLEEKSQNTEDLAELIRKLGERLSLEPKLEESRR
TRPC6 activator: activators of mouse TRPC6 channel; Q61143; HEK293-TRPC6 membrane potential dye fluorescence; stronger effect = higher value; B-score at 10 µM; actives 0.13% (n = 310,000);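 active means B-score of the integrated fluorescence ratio above library mean plus 3 SD, and starting fluorescence ratio within library mean plus 5 SD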;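 further: higher score means more depolarization so channel activation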
TRPC4 act: activators of mouse TRPC4 channel | Q9QUQ5 | HEK293 TRPC4beta/mu-opioid, Fluo4 calcium fluorescence; stronger effect = higher value | B-score at 10 µM | actives 0.49% (n = 310,000);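 active means B-score above 5 SD of library B-scores, and initial fluorescence ratio not above library mean plus 5 SD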;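 further: positive B-score marks a calcium rise read as TRPC4 activation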
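Assay system: HEK293 cells stably co-expressing mouse TRPC4beta and mu-opioid receptor / Timing: Fluo4 dye loading 45 min at room temperature, 110 s recording / Signal: Fluo4 calcium-sensitive dye fluorescence, kinetic, 1 Hz baseline / Read-out: integrated baseline-normalised fluorescence ratio, converted to per-well B score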
TRPC4 sel inh 2: second selectivity test of TRPC6 inhibitors: effect on mouse TRPC4; shares compounds with TRPC6 inhibitor; HEK293 TRPC4/MOR, membrane potential dye fluorescence; channel activated by saturating DAMGO dose; inhibition, % at 10 µM; actives 42% (n = 920); AID 2776;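 active means compounds whose fluorescence signal differed from control wells by over 3 SD, either direction, in both duplicate plates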
TRPC4 spec: mouse TRPC4 off-target activity of TRPC6 inhibitors | activity change, negative = inhibition, % at 10 µM | actives 61% (n = 920) | AID 2777 | HEK293 TRPC4/mu-opioid, membrane potential fluorescence | shares compounds with TRPC6 inhibitor;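 active means rise or fall in signal beyond 3 SD of buffer-only wells in both replicate plates, either sign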;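 further: integrated kinetic ratio of fluorescence range over baseline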
HEK293 MPD ctr 2-1: second counter-screen for TRPC6 inhibitors: parental HEK293 cells; shares compounds with TRPC6 inhibitor; parental HEK293 membrane potential dye fluorescence; maximal acetylcholine challenge after compound addition; signal change vs control, % at 10 µM; actives 31% (n = 920);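 active means membrane potential signal moving either way by over 3 SD of the maximum-effect control, in both duplicate plates, meaning non-specific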
HEK293 MPD ctr-1: counter-screen for TRPC6 inhibitors: effect in parental HEK293 cells; AID 2780; actives 60% (n = 920); shares compounds with TRPC6 inhibitor; membrane potential signal change, % at 10 µM; parental HEK293 membrane potential dye fluorescence;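 active means membrane potential signal shifting up or down by more than 3 SD of buffer-only wells, on both duplicate plates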
HEK293 MPD ctr-2: counter-screen for TRPC6 modulators: effect in parental HEK293 cells. shares compounds with TRPC6 inhibitor. membrane potential dye fluorescence. membrane potential signal change, % at 10 µM. actives 51% (n = 2,400). AID 488924;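 active means membrane potential signal moves up or down beyond 5 SD from buffer-only wells, on both duplicate plates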
HEK293 MPD ctr 2-2: second check of TRPC6 modulator effects in parental HEK293 cells; actives 14% (n = 2,400); inhibition, % at 10 µM; shares compounds with TRPC6 inhibitor; membrane potential dye fluorescence; after compound, maximal acetylcholine stimulation;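 active means membrane potential signal drops by more than 5 SD from the mean control signal, in both duplicate plates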;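 further: plate controls were acetylcholine ECmax control wells for no effect and buffer only wells for full effect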
TRPC4 ctr mod: mouse TRPC4 off-target activity of TRPC6 modulators; shares compounds with TRPC6 inhibitor; actives 69% (n = 2,400); percent change from control (negative = decrease, positive = increase), % at 10 µM; HEK293 TRPC4/mu-opioid, membrane potential fluorescence; AID 488927;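 active means membrane potential signal moved up or down beyond 5 SD of buffer control wells, in both duplicate plates, actives on both sides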;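 further: plate controls were assay buffer wells for no effect and DAMGO maximal-effect wells for full effect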
TRPC4/MOR inh 2: second selectivity test of TRPC6 modulators against mouse TRPC4. actives 55% (n = 2,400). inhibition, % at 10 µM. AID 488928. HEK293 TRPC4/mu-opioid, membrane potential dye fluorescence; stimulated with maximal-effect DAMGO. shares compounds with TRPC6 inhibitor;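 active means drop in membrane potential signal beyond 5 SD of the control wells in both duplicate plates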;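 further: TRPC4 counter screen for TRPC6 hits run under conditions tuned for TRPC6 not TRPC4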
TRPC6 inh conf: confirmation of mouse TRPC6 inhibitors; actives 43% (n = 3,300); AID 488960; HEK293-TRPC6, membrane potential dye, ACh-evoked depolarization; shares compounds with TRPC6 inhibitor; inhibition, % at 10 µM;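 active means fluorescence ratio falls more than 5 SD below the full-stimulation control mean, in both duplicate runs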;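 further: integrated fluorescence ratio of peak minus minimum over baseline after agonist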
TRPC6 act confirm: mouse TRPC6 activator confirmation; shares compounds with TRPC6 inhibitor; HEK293-TRPC6 membrane potential dye fluorescence, FDSS; activation, % at 10 µM; actives 11% (n = 2,800); AID 488961;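 active means ratio signal rise beyond 5 SD above unstimulated control wells' mean, seen in both duplicate runs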;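 further: plate controls were buffer EC0 wells for no effect and acetylcholine ECmax response for full effect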
Active calls of the source: *. This is a sample that favours compounds with a hit; in the whole collection about 2.3% have one here.

What do the screens show for `N=c1c2c3c(sc2ncn1Cc1ccccc1)CCCC3`?
TRPC4 PAM: inactive; TRPC4 block: inactive; TRPC6 inhibitor: -6.5*; TRPC6 activator: inactive; TRPC4 act: inactive; HEK293 MPD ctr-2: inactive; HEK293 MPD ctr 2-2: inactive; TRPC4 ctr mod: -12%*; TRPC4/MOR inh 2: 39%*; TRPC6 inh conf: inactive; TRPC6 act confirm: inactive

Results for Cc1cc(C)n(-c2cc(Cl)cc(Cl)c2)c(=O)c1C#N ?
TRPC4 PAM: inactive; TRPC4 block: inactive; TRPC6 inhibitor: inactive; TRPC6 activator: inactive; TRPC4 act: inactive

How did COc1cccc(CC2(CO)CCN(Cc3cnc(N4CCOCC4)s3)CC2)c1 do in these assays?
TRPC4 PAM: inactive; TRPC4 block: inactive; TRPC6 inhibitor: inactive; TRPC6 activator: inactive; TRPC4 act: inactive

How did CCCCc1nc2ccccc2c(N)c1CCC (tested in a mixture with another compound) do in these assays?
TRPC4 PAM: inactive; TRPC4 block: -6*; TRPC6 inhibitor: -7.6*; TRPC6 activator: inactive; TRPC4 act: inactive; TRPC4 sel inh 2: 15%*; TRPC4 spec: inactive; HEK293 MPD ctr 2-1: inactive; HEK293 MPD ctr-1: 0.7%*; TRPC6 inh conf: 59%*; TRPC6 act confirm: inactive

Results for COC(=O)c1sccc1NC(=O)CSc1ccccc1N ?
TRPC4 PAM: inactive; TRPC4 block: inactive; TRPC6 inhibitor: inactive; TRPC6 activator: inactive; TRPC4 act: inactive

Results for COc1ccccc1N1CCN(Cc2ccc(O)c3ncccc23)CC1 ?
TRPC4 PAM: inactive; TRPC4 block: inactive; TRPC6 inhibitor: -7.6*; TRPC6 activator: inactive; TRPC4 act: inactive; TRPC4 sel inh 2: inactive; TRPC4 spec: inactive; HEK293 MPD ctr 2-1: inactive; HEK293 MPD ctr-1: inactive; TRPC6 inh conf: inactive; TRPC6 act confirm: inactive

How did COc1ccc(-c2cc(-c3ccccc3)nc(NN)n2)cc1OC do in these assays?
TRPC4 PAM: inactive; TRPC4 block: inactive; TRPC6 inhibitor: inactive; TRPC6 activator: inactive; TRPC4 act: inactive

What do the screens show for `CCCn1nc(NC(=O)c2cccs2)c2cc3cc(C)ccc3nc21`?
TRPC4 PAM: inactive; TRPC4 block: inactive; TRPC6 inhibitor: inactive; TRPC6 activator: inactive; TRPC4 act: inactive

Results for COc1ccccc1N1CCN(C2CCCN(Cc3ccc(Cl)cc3)C2)CC1 (centres undefined) ?
TRPC4 PAM: inactive; TRPC4 block: inactive; TRPC6 inhibitor: inactive; TRPC6 activator: inactive; TRPC4 act: inactive

Results for COc1ccc(Oc2cccc(Cl)c2CNC(=O)CCC(=O)O)cc1 ?
TRPC4 PAM: inactive; TRPC4 block: inactive; TRPC6 inhibitor: inactive; TRPC6 activator: inactive; TRPC4 act: inactive

How did c1ccc(CN2CCC(Nc3nc(-c4cccnc4)nc4ccccc34)CC2)cc1 do in these assays?
TRPC4 PAM: inactive; TRPC4 block: inactive; TRPC6 inhibitor: -6.3*; TRPC6 activator: inactive; TRPC4 act: inactive; HEK293 MPD ctr-2: -294%*; HEK293 MPD ctr 2-2: inactive; TRPC4 ctr mod: -52%*; TRPC4/MOR inh 2: 66%*; TRPC6 inh conf: 56%*; TRPC6 act confirm: inactive

How did CCCCN(C)CC(O)Cn1cc(/C=C/C(=O)c2ccc(C)cc2)c2ccccc21 (centres undefined) do in these assays?
TRPC4 PAM: inactive; TRPC4 block: inactive; TRPC6 inhibitor: inactive; TRPC6 activator: inactive; TRPC4 act: inactive

What do the screens show for `CC(=O)c1cccc(NC(=O)NC2CC3CCCC(C2)N3CC(C)C)c1` (centres undefined)?
TRPC4 PAM: inactive; TRPC4 block: inactive; TRPC6 inhibitor: -8.8*; TRPC6 activator: 17*; TRPC4 act: inactive; HEK293 MPD ctr-2: inactive; HEK293 MPD ctr 2-2: inactive; TRPC4 ctr mod: inactive; TRPC4/MOR inh 2: inactive; TRPC6 inh conf: 46%*; TRPC6 act confirm: 110%*

Results for O=C(CNCc1ccccc1)NC1C2CC3CC(C2)CC1C3 (centres undefined) ?
TRPC4 PAM: inactive; TRPC4 block: inactive; TRPC6 inhibitor: -5.8*; TRPC6 activator: inactive; TRPC4 act: inactive; HEK293 MPD ctr-2: inactive; HEK293 MPD ctr 2-2: inactive; TRPC4 ctr mod: 9.0%*; TRPC4/MOR inh 2: 36%*; TRPC6 inh conf: 60%*

How did CN(CCNC(=O)c1cn(C)c2ccc(S(=O)(=O)N(C)C)cc2c1=O)CCc1ccccc1 do in these assays?
TRPC4 PAM: inactive; TRPC4 block: inactive; TRPC6 inhibitor: inactive; TRPC6 activator: inactive; TRPC4 act: inactive

How did C=CCOC(=O)C1=C(C)N(C)C(=O)NC1c1cc2c(cc1Br)OCO2 (centres undefined) do in these assays?
TRPC4 PAM: inactive; TRPC4 block: inactive; TRPC6 inhibitor: -5.4*; TRPC6 activator: inactive; TRPC4 act: inactive; HEK293 MPD ctr-2: inactive; HEK293 MPD ctr 2-2: inactive; TRPC4 ctr mod: inactive; TRPC4/MOR inh 2: inactive; TRPC6 inh conf: inactive; TRPC6 act confirm: inactive

Results for CSc1nc(C(=O)N2CCc3c([nH]c4ccccc34)C2c2ccccn2)cs1 (centres undefined) ?
TRPC4 PAM: inactive; TRPC4 block: inactive; TRPC6 inhibitor: inactive; TRPC6 activator: inactive; TRPC4 act: inactive

Screens as filed in PubChem.
